The target in one test is Mu-type opioid receptor (Homo sapiens, UniProt P35372). Nature of the test: Binding affinity against cloned human Opioid receptor mu 1 transfected into chinese hamster ovary cells using [3H]DAMGO as radioligand. The method, boiled down:
(§1)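 Competition binding in CHO cells transfected with cloned human opioid receptors, using [3H]DAMGO (μ), [3H]Cl-DPDPE (δ) and [3H]U69,593 (κ) as displaced radioligands. Hill slopes were examined. Data are averages of two experiments, each run in triplicate.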

The target in test [1] is Delta-type opioid receptor (Homo sapiens, UniProt P41143). Nature of the test: Binding affinity against cloned human Opioid receptor delta 1 transfected into chinese hamster ovary cells using [3H]Cl-DPDPE as radioligand. An outline of the steps: as §1
Delta-type opioid receptor, sequence (P41143 whole entry): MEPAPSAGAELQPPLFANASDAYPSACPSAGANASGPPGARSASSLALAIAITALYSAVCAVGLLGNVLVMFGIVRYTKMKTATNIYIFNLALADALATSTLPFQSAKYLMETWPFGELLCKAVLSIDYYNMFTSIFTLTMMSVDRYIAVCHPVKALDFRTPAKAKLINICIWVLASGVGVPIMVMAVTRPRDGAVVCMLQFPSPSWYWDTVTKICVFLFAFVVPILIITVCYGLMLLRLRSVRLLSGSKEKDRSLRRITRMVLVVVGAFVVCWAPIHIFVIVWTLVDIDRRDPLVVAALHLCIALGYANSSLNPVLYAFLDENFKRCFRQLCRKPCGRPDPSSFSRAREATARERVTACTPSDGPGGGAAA

Drawing on BindingDB's records for doi:10.1021/jm0309203 (University of Bath, 2003), this text covers Ki for two compounds.

The term Ki denotes a dissociation constant, usually derived from enzyme kinetics or from competition with a known ligand. A higher Ki goes with lower affinity.

Mu-type opioid receptor, sequence (P35372 whole entry): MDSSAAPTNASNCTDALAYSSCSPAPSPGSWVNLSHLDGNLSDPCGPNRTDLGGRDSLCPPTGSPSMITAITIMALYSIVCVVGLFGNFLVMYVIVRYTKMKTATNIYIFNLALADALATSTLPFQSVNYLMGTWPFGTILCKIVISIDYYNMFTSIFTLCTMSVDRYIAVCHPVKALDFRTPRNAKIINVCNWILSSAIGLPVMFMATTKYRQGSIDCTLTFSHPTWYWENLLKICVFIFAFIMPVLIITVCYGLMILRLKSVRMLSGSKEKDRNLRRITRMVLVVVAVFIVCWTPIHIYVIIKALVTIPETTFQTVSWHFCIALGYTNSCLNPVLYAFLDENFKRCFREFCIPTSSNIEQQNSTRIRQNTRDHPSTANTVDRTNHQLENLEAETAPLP

On Mu-type opioid receptor, `NC(=Nc1ccc2[nH]c3c(c2c1)C[C@@]1(O)C2Cc4ccc(O)c5c4[C@@]1(CCN2CC1CC1)[C@H]3O5)NCc1ccccc1` [7-benzylamino(imino)methylamino-22-cyclopropylmethyl-14-oxa-11,22-diazaheptacyclo[13.9.1.01,13.02,21.04,12.05,10.019,25]pentacosa-4(12),5(10),6,8,15,17,19(25)-heptaene-2,16-diol] showed a Ki of 10 nM.

In the case of `CCCNC(=Nc1ccc2[nH]c3c(c2c1)C[C@@]1(O)C2Cc4ccc(O)c5c4[C@@]1(CCN2CC1CC1)[C@H]3O5)NCC1CC1` [22-cyclopropylmethyl-7-cyclopropylmethylamino(propylimino)methylamino-14-oxa-11,22-diazaheptacyclo[13.9.1.01,13.02,21.04,12.05,10.019,25]pentacosa-4(12),5(10),6,8,15,17,19(25)-heptaene-2,16-diol], the Ki in test [1] worked out at 15 nM.
